# IDH1 R132H inh – IDH1 R132H (human) inhibition. O75874. IDH1 R132H reductase, diaphorase/resazurin fluorescence, 60 min. inhibition, % at 10 µM. hit rate 0.18% among 70,000. AID 624101; in the data active = inhibition above about 34%; inconclusive = no clear call, values can overlap the other calls; inactive = below about 11%;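 also: 0% = DMSO and 100% = no enzyme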
# KDM4C inh – inhibitors of human demethylase GASC-1 KDM4C. Q9H3R0. inhibition, % at 12.5 µM. AID 720574. hit rate 0.15% among 96,000. GST-KDM4C 2-372, H3K9me3 peptide, LANCE TR-FRET;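 active = mean replicate inhibition above about 25%, with at least 55% of replicates also reaching it, limit read from the data, passing the limit was not always enough; inconclusive = only one of those two conditions met; inactive = neither condition met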
# Target sequence (Q9H3R0 2-372 limits assumed): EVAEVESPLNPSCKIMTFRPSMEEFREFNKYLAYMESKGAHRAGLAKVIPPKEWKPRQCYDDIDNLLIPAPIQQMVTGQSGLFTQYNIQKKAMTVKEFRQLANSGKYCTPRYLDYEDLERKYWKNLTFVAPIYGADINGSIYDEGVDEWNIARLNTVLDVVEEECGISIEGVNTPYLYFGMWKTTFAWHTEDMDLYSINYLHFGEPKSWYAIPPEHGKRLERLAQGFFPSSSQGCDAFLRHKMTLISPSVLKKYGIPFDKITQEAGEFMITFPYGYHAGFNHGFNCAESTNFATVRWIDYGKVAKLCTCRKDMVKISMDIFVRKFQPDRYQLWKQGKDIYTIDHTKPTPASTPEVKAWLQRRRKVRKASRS
#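 Test system: N-terminal GST-fused human GASC-1 (KDM4C) fragment, residues 2-372; quantity: GASC-1 enzyme at 10 nM final in reaction; dosing: single dose; schedule: 30 min demethylation and 1 h detection at room temperature; signal: LANCE TR-FRET, excitation 340 nm, emissions 618 and 671 nm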
# T cruzi growth-1 – T. cruzi proliferation inhibition. hit rate 5.9% among 77,000. T. cruzi beta-gal in NIH3T3, GalScreen luminescence, 90 h. inhibition, % at 8.34 µM;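 active = mean inhibition above about 93%, with at least 55% of replicates each passing it, limit read from the data, passing the limit was not always enough; inconclusive = only one of those two conditions holds; inactive = neither condition holds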
# T cruzi growth-2 – inhibitors of T. cruzi proliferation | shares compounds with T cruzi growth-1 | T. cruzi beta-gal in NIH3T3, GalScreen luminescence, 90 h | inhibition, % at 8.35 µM | hit rate 72% among 5,600;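 active = mean replicate inhibition above about 95% and at least 55% of replicates individually reaching it, limit read from the data; inconclusive = only one of the two criteria is met; inactive = neither criterion is met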
# T cruzi growth-3 – Trypanosoma cruzi proliferation inhibition | AID 651740 | hit rate 21% among 5,600 | inhibition, % at 2.09 µM | T. cruzi beta-gal in NIH3T3, GalScreen luminescence, 90 h | shares compounds with T cruzi growth-1;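 active = mean inhibition above about 95%, with at least 55% of replicates also reaching it, limit read from the data; inconclusive = meets just one of the two conditions; inactive = meets neither condition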;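 also: plate controls were neutral control median for no effect and positive control median for full effect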
# 3T3 cytotox – NIH/3T3 (mouse) viability loss. shares compounds with T cruzi growth-1. hit rate 14% among 5,600. NIH/3T3 viability, CellTiter-Glo ATP luminescence, 90 h. cytotoxicity (signal decrease), % at 8.35 µM;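 active = mean signal decrease across replicates above about 35% based on untreated-well scatter, with enough replicates individually passing, limit read from the data; inconclusive = no rule stated though some were filed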;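 also: 0% = median of neutral control wells and 100% = median of positive control wells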
# 3T3 cytotox 2 – kills mouse NIH/3T3 fibroblasts | shares compounds with T cruzi growth-1 | NIH/3T3 viability, CellTiter-Glo ATP luminescence, 90 h | inhibition, % at 24.9 µM | hit rate 56% among 5,600 | AID 651744;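 active = mean loss of cell viability signal at or above a set limit, and enough replicates individually reaching it; inconclusive = meets only the mean limit or only the replicate share; inactive = meets neither condition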;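 also: 0% = median of neutral control wells and 100% = median of positive control wells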
# * = called active by the depositor; ? = inconclusive; nt = no result shown; ! = not confirmed by another sample. The entries come from a sample that favours hits as a whole.
SMILES,IDH1 R132H inh,KDM4C inh,T cruzi growth-1,T cruzi growth-2,T cruzi growth-3,3T3 cytotox,3T3 cytotox 2
Cc1cccc(-c2ccc([C@@H]3[C@H]4CN(C(=O)c5cccnc5)CCCCN4[C@H]3CO)cc2)c1,nt,0.7,104.3*,73.0,29.6,10.8,42.0*
C[C@@H]1CCCCO[C@@H](CN(C)S(=O)(=O)c2ccc(Cl)cc2)[C@@H](C)CN([C@@H](C)CO)C(=O)c2cc(NS(=O)(=O)c3ccccc3)ccc2O1,nt,5.5,nt,nt,nt,nt,nt
COc1cccc(S(=O)(=O)N(C)C[C@H]2OCc3cn(nn3)CCCC(=O)N([C@@H](C)CO)C[C@@H]2C)c1,nt,0.5,116.4*!,17.7,9.6,-8.4,-6.7
C[C@H]1CN([C@@H](C)CO)S(=O)(=O)c2ccc(C3=CCCCC3)cc2O[C@@H]1CN(C)Cc1ccncc1,6.5,0.0,121.3*,95.8*,97.0*,53.0*,102.5*
C[C@H]1CN([C@@H](C)CO)S(=O)(=O)c2ccc(C#Cc3ccncc3)cc2O[C@@H]1CN(C)C(=O)C1CC1,nt,2.9,66.0,nt,nt,nt,nt
CCCn1nnc(NC(=O)COc2ccc(Br)cc2)n1,0.0,nt,nt,nt,nt,nt,nt
C[C@@H]1CN([C@H](C)CO)C(=O)c2cc(C#Cc3cccc(F)c3)cnc2O[C@H]1CN(C)C(=O)c1ccccc1F,-4.9,-0.1,104.0*,105.8*,44.1,42.6*,?
COc1ccccc1-c1cnc2c(c1)C(=O)N([C@@H](C)CO)C[C@@H](C)[C@@H](CN(C)C(C)=O)O2,nt,4.1,11.5,nt,nt,nt,nt
CSc1cccc(NC(=O)CN(c2ccc(F)c(Cl)c2)S(C)(=O)=O)c1,-0.2,nt,nt,nt,nt,nt,nt
COc1ccc(C)cc1NC(=O)CSc1nc2ccccc2c(=O)n1-c1ccc(Cl)cc1,-0.2,nt,nt,nt,nt,nt,nt
C[C@H]1CN([C@@H](C)CO)C(=O)c2cc(NC(=O)NC3CCCCC3)ccc2O[C@@H]1CN(C)Cc1ccc(-c2ccccc2)cc1,2.9,-2.0,-75.3,nt,nt,nt,nt
COc1ccccc1C(=O)CSc1nnc(-c2ccccc2Cl)n1-c1ccccc1,-0.4,nt,nt,nt,nt,nt,nt
C[C@H]1CN([C@@H](C)CO)C(=O)Cc2cc(NC(=O)Nc3cccc4ccccc34)ccc2O[C@H]1CN(C)Cc1ccc(-c2ccccc2)cc1,-0.2,-2.9,86.9,nt,nt,nt,nt
C[C@@H]1CN([C@@H](C)CO)C(=O)c2cc(NS(=O)(=O)c3ccc(Cl)cc3)ccc2O[C@@H](C)CCCCO[C@H]1CN(C)S(=O)(=O)c1ccc(F)cc1,2.6,0.5,104.9*,103.6*,50.4,-2.9,0.7
COc1cccc(C#Cc2ccc([C@@H]3[C@@H](C#N)N(C(=O)C4CC4)[C@H]3CO)cc2)c1,nt,-1.9,90.5,nt,nt,nt,nt
Cn1cnc(S(=O)(=O)N2CCCCN3[C@H](C2)[C@H](c2ccc(-c4ccc(F)cc4)cc2)[C@@H]3CO)c1,nt,-1.1,48.2,nt,nt,nt,nt
O=C1CC(=Nc2ccc(F)c(C(F)(F)F)c2)c2ccccc2C1=O,1.5,nt,nt,nt,nt,nt,nt
O=C(CSc1nnc(-c2ccccc2)n1-c1ccccc1)N1CCOCC1,0.0,nt,nt,nt,nt,nt,nt
C[C@H](O)C#Cc1ccc([C@@H]2[C@@H](CO)N3CCCCN(C(=O)c4cccc(F)c4)C[C@@H]23)cc1,nt,-0.4,46.5,nt,nt,nt,nt
C[C@@H]1CN([C@H](C)CO)S(=O)(=O)c2ccc(C#CC3CC3)cc2O[C@@H]1CN(C)Cc1ccccc1,-0.1,0.6,-5.8,nt,nt,nt,nt
CO[C@H](CN(C)Cc1ccc(-c2ccccn2)cc1)[C@@H](C)CN(C(=O)Nc1ccc(F)cc1)[C@H](C)CO,-0.2,-1.1,89.7,nt,nt,nt,nt
CCCNC(=O)N(C)C[C@@H]1Oc2ncc(/C=C/c3ccccc3)cc2C(=O)N([C@@H](C)CO)C[C@H]1C,-5.3,-0.7,103.4*,98.5*,35.9,-3.8,3.6
COc1cc(NC(=O)COc2ccccc2C)ccc1NC(=O)c1ccccc1Cl,1.3,nt,nt,nt,nt,nt,nt
Cc1ccc(-c2nc3ncccc3o2)cc1NC(=O)COc1cc(C)c(Cl)c(C)c1,0.2,nt,nt,nt,nt,nt,nt
C[C@@H]1CN([C@@H](C)CO)C(=O)c2cccc(NC(=O)NC3CCCCC3)c2O[C@H]1CN(C)Cc1ccc(Cl)c(Cl)c1,nt,0.6,?,106.9*,72.6,13.7,70.3*

# Screening data from PubChem BioAssay.
